{"source": "ChEMBL document CHEMBL3272006", "about": "“Synthesis of some 1, 8- and 2, 8-disubstituted derivatives of adenosine cyclic 3', 5'-phosphate and their interaction with some enzymes of cAMP metabolism” (J Med Chem, 1976)", "key": {"Bos taurus": {"species": "Bos taurus", "test": "Ratio of Ka for cAMP to Ka for compound for bovine brain protein kinase in presence of 0.5 nmol [32P]ATP-gamma by liquid scintillation spectrometer"}, "Oryctolagus cuniculus": {"species": "Oryctolagus cuniculus", "test": "Activity of rabbit kidney PDE assessed as enzyme-mediated compound hydrolysis after 10 to 60 mins by colorimetric assay relative to cAMP", "assay_type": "tissue-based", "outline": "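Rabbit kidney enzyme; 0.60 ml mix with 3.0 µmol cyclic nucleotide (5 mM), 3.0 µmol Tris HCl pH 7.5, 6 µmol MgCl2, 0.1–0.3 mg protein. Incubated usually 10–60 min, stopped by heating, bacterial alkaline phosphatase added, released phosphate read colorimetrically. Rate expressed relative to cAMP hydrolysis (nmol 5'-AMP per min).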"}, "[1]": {"test": "Inhibition of rabbit lung PDE assessed as inhibition 8-[3H]-cAMP substrate hydrolysis", "parameters": "species or system Oryctolagus cuniculus", "settings": "read-out: I50", "outline": "(§1)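 Beef heart or rabbit lung enzyme; 0.5 ml with 25 µmol Tris HCl pH 7.5, 5 µmol MgCl2, 20–200 µg protein, 80 pmol 8-[3H]cAMP, varying inhibitor levels. Times set by pilot runs. Heat stop, snake venom 5'-nucleotidase converts product to nucleoside, unreacted cyclic nucleotide bound to Dowex-1, nucleoside radioactivity counted. Nucleotidase interference checked with [14C]-5'-AMP.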"}, "[2]": {"test": "Inhibition of bovine heart PDE assessed as inhibition 8-[3H]-cAMP substrate hydrolysis", "parameters": "species or system Bos taurus", "settings": "read-out: I50", "outline": "as §1"}}, "note": "pIC50: −log10 of the molar value."}
{"smiles": "Cc1nc(N)c2nc(Sc3ccc(Cl)cc3)n([C@@H]3O[C@@H]4COP(=O)(O)O[C@H]4[C@H]3O)c2n1", "values": [{"measurement": "Ratio", "setting": "Bos taurus", "value": 2.3}, {"measurement": "fold change (FC)", "setting": "Oryctolagus cuniculus", "value": 0.05}, {"measurement": "pIC50", "setting": "[1]", "value": 4.48}, {"measurement": "pIC50", "setting": "[2]", "value": 5.30}]}
{"smiles": "Cn1cnc2c(nc(SCc3ccccc3)n2[C@@H]2O[C@@H]3COP(=O)(O)O[C@H]3[C@H]2O)c1=N", "values": [{"measurement": "Ratio", "setting": "Bos taurus", "value": 1.3}, {"measurement": "pIC50", "setting": "[1]", "value": 4.21}, {"measurement": "pIC50", "setting": "[2]", "value": 4.17}]}
{"smiles": "Nc1c2ncn([C@@H]3O[C@@H]4COP(=O)(O)O[C@H]4[C@H]3O)c2nc[n+]1[O-]", "values": [{"measurement": "Ratio", "setting": "Bos taurus", "value": 0.45}, {"measurement": "fold change (FC)", "setting": "Oryctolagus cuniculus", "value": 0.33}, {"measurement": "pIC50", "setting": "[1]", "value": 4.46}, {"measurement": "pIC50", "setting": "[2]", "value": 4.30}]}
{"smiles": "Nc1c2nc(Br)n([C@@H]3O[C@@H]4COP(=O)(O)O[C@H]4[C@H]3O)c2nc[n+]1[O-]", "values": [{"measurement": "Ratio", "setting": "Bos taurus", "value": 0.15}, {"measurement": "fold change (FC)", "setting": "Oryctolagus cuniculus", "value": "< 0.05"}, {"measurement": "pIC50", "setting": "[1]", "value": 3.40}, {"measurement": "pIC50", "setting": "[2]", "value": 4.23}]}
{"smiles": "Cc1nc(N)c2nc(Br)n([C@@H]3O[C@@H]4COP(=O)(O)O[C@H]4[C@H]3O)c2n1", "values": [{"measurement": "Ratio", "setting": "Bos taurus", "value": 3.4}, {"measurement": "fold change (FC)", "setting": "Oryctolagus cuniculus", "value": 0.15}, {"measurement": "pIC50", "setting": "[1]", "value": 4.60}, {"measurement": "pIC50", "setting": "[2]", "value": 4.52}]}
{"smiles": "CCCCc1nc(N)c2nc(Br)n([C@@H]3O[C@@H]4COP(=O)(O)O[C@H]4[C@H]3O)c2n1", "values": [{"measurement": "Ratio", "setting": "Bos taurus", "value": 0.66}, {"measurement": "fold change (FC)", "setting": "Oryctolagus cuniculus", "value": "< 0.05"}, {"measurement": "pIC50", "setting": "[1]", "value": 4.77}, {"measurement": "pIC50", "setting": "[2]", "value": 4.96}]}
{"smiles": "CCCCc1nc(N)c2nc(Sc3ccc(Cl)cc3)n([C@@H]3O[C@@H]4COP(=O)(O)O[C@H]4[C@H]3O)c2n1", "values": [{"measurement": "Ratio", "setting": "Bos taurus", "value": 2.2}, {"measurement": "fold change (FC)", "setting": "Oryctolagus cuniculus", "value": "< 0.05"}, {"measurement": "pIC50", "setting": "[1]", "value": 4.96}, {"measurement": "pIC50", "setting": "[2]", "value": 5.30}]}
{"smiles": "Cc1nc(N)c2ncn([C@@H]3O[C@@H]4COP(=O)(O)O[C@H]4[C@H]3O)c2n1", "values": [{"measurement": "Ratio", "setting": "Bos taurus", "value": 0.16}, {"measurement": "fold change (FC)", "setting": "Oryctolagus cuniculus", "value": 0.83}, {"measurement": "pIC50", "setting": "[1]", "value": 5.80}, {"measurement": "pIC50", "setting": "[2]", "value": 5.96}]}
{"smiles": "Cc1nc(N)c2nc(N=[N+]=[N-])n([C@@H]3O[C@@H]4COP(=O)(O)O[C@H]4[C@H]3O)c2n1", "values": [{"measurement": "Ratio", "setting": "Bos taurus", "value": 0.45}, {"measurement": "fold change (FC)", "setting": "Oryctolagus cuniculus", "value": 0.16}, {"measurement": "pIC50", "setting": "[1]", "value": 4.17}, {"measurement": "pIC50", "setting": "[2]", "value": 4.30}]}
{"smiles": "Cn1cnc2c(ncn2[C@@H]2O[C@@H]3COP(=O)(O)O[C@H]3[C@H]2O)c1=N", "values": [{"measurement": "Ratio", "setting": "Bos taurus", "value": 0.012}, {"measurement": "fold change (FC)", "setting": "Oryctolagus cuniculus", "value": 0.16}, {"measurement": "pIC50", "setting": "[1]", "value": 4.19}, {"measurement": "pIC50", "setting": "[2]", "value": 4.10}]}
{"smiles": "Nc1ncnc2c1nc(Br)n2[C@@H]1O[C@@H]2COP(=O)(O)O[C@H]2[C@H]1O", "values": [{"measurement": "Ratio", "setting": "Bos taurus", "value": 2.9}, {"measurement": "fold change (FC)", "setting": "Oryctolagus cuniculus", "value": "< 0.05"}, {"measurement": "pIC50", "setting": "[1]", "value": 4.40}]}
{"smiles": "CCCCc1nc(N)c2nc(SCc3ccccc3)n([C@@H]3O[C@@H]4COP(=O)(O)O[C@H]4[C@H]3O)c2n1", "values": [{"measurement": "Ratio", "setting": "Bos taurus", "value": 1.1}, {"measurement": "fold change (FC)", "setting": "Oryctolagus cuniculus", "value": "< 0.05"}, {"measurement": "pIC50", "setting": "[1]", "value": 5.02}, {"measurement": "pIC50", "setting": "[2]", "value": 5.15}]}
{"smiles": "[N-]=[N+]=Nc1nc2c(N)ncnc2n1[C@@H]1O[C@@H]2COP(=O)(O)O[C@H]2[C@H]1O", "values": [{"measurement": "Ratio", "setting": "Bos taurus", "value": 0.68}, {"measurement": "fold change (FC)", "setting": "Oryctolagus cuniculus", "value": "< 0.05"}, {"measurement": "pIC50", "setting": "[1]", "value": 4.10}, {"measurement": "pIC50", "setting": "[2]", "value": 4.37}]}
{"smiles": "Nc1ncnc2c1nc(Sc1ccc(Cl)cc1)n2[C@@H]1O[C@@H]2COP(=O)(O)O[C@H]2[C@H]1O", "values": [{"measurement": "Ratio", "setting": "Bos taurus", "value": 18}, {"measurement": "fold change (FC)", "setting": "Oryctolagus cuniculus", "value": "< 0.05"}, {"measurement": "pIC50", "setting": "[1]", "value": 3.70}]}
{"smiles": "CCCCc1nc(N)c2ncn([C@@H]3O[C@@H]4COP(=O)(O)O[C@H]4[C@H]3O)c2n1", "values": [{"measurement": "Ratio", "setting": "Bos taurus", "value": 0.46}, {"measurement": "fold change (FC)", "setting": "Oryctolagus cuniculus", "value": 0.64}, {"measurement": "pIC50", "setting": "[1]", "value": 5.52}, {"measurement": "pIC50", "setting": "[2]", "value": 5.00}]}
{"smiles": "Cc1nc(N)c2nc(SCc3ccccc3)n([C@@H]3O[C@@H]4COP(=O)(O)O[C@H]4[C@H]3O)c2n1", "values": [{"measurement": "Ratio", "setting": "Bos taurus", "value": 0.95}, {"measurement": "fold change (FC)", "setting": "Oryctolagus cuniculus", "value": 0.05}, {"measurement": "pIC50", "setting": "[1]", "value": 5.02}, {"measurement": "pIC50", "setting": "[2]", "value": 5.37}]}
{"smiles": "Nc1ncnc2c1nc(SCc1ccccc1)n2[C@@H]1O[C@@H]2COP(=O)(O)O[C@H]2[C@H]1O", "values": [{"measurement": "Ratio", "setting": "Bos taurus", "value": 2.1}, {"measurement": "fold change (FC)", "setting": "Oryctolagus cuniculus", "value": "< 0.05"}, {"measurement": "pIC50", "setting": "[1]", "value": 4.28}, {"measurement": "pIC50", "setting": "[2]", "value": 4.77}]}
